Assay results of several laboratories.
Protocols differ between the studies behind these lines.
Target: Homeodomain-interacting protein kinase 4 (HIPK4, Homo sapiens, UniProt Q8NE63)
One construct used (Q8NE63 1-616): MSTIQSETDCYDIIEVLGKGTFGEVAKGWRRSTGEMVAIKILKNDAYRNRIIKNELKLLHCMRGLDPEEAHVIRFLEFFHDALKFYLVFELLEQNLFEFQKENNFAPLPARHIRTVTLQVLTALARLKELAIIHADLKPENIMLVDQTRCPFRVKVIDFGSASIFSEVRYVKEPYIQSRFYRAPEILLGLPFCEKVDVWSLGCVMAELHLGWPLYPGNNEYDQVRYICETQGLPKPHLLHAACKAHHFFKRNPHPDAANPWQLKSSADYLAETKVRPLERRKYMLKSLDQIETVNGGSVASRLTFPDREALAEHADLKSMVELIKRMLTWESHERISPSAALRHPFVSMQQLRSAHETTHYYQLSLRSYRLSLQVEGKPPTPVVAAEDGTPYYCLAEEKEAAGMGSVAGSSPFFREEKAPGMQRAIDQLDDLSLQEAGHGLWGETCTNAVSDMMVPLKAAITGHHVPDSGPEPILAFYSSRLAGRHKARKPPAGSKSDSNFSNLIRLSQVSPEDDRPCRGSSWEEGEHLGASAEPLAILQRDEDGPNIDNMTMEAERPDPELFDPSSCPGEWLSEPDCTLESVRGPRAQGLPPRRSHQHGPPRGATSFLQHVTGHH

Cc1c[nH]c2nccc(Oc3c(F)cc(Nc4cc(Cl)nc(N)n4)cc3F)c12 has a remaining binding of 100% (cell-free assay; competition with immobilised ligand; 0.1 µM).
For O=C(c1ccc(Nc2ncc(Cl)c(-c3ccc(Cl)s3)n2)cc1)N1CCC(N2CCCC2)CC1, the remaining binding was 3.6% (binding; competition with immobilised ligand; 1 µM).
C[C@@H](c1ccc(-n2cnc3c(N)ncnc32)cc1)N1CCc2nn(C)c(Cc3ccccc3)c2C1=O has a remaining binding of 100% (binding; competition with immobilised ligand; 0.1 µM).
For CN(c1ccnc(CNc2nc(Nc3ccc4c(c3)CC(=O)N4)ncc2C(F)(F)F)n1)S(C)(=O)=O, the remaining binding was 35% (cell-free assay; competition with immobilised ligand; 1 µM).
C[C@H]1CCN(c2nccc(-c3cnn4ncccc34)n2)C1 has a remaining binding of 80% (binding; 1 µM).
O=C(Nc1c[nH]nc1C(=O)NC1CCNCC1)c1cc(F)cc(F)c1 gave a remaining binding of 59% (binding; competition with immobilised ligand; 1 µM).
The remaining binding of O=C(O)[C@H]1[C@H](Cn2nnc3ccccc3c2=O)CC[C@@H]1C(=O)c1ccc(OCCC2CCOCC2)cc1 is reported as 100% (cell-free assay; competition with immobilised ligand; 1 µM).
CNC(=O)[C@@H]1CC[C@@H](n2c(-c3ccc4cnccc4c3)nc3ccc(C(=O)NCc4cccc(C(N)=O)c4)cc32)C1 has a remaining binding of 100% (binding; competition with immobilised ligand; 1 µM).
With Cn1cc(Cl)c2c(Oc3c(F)cc(Nc4cc(Cl)nc(N)n4)cc3F)ccnc21 the remaining binding was 100% (cell-free assay; competition with immobilised ligand; 0.1 µM).
With O=C(c1ccc(Nc2nccc(-c3cc4ccccc4s3)n2)cc1)N1CCC(N2CCCC2)CC1 the remaining binding was 4.1% (binding; competition with immobilised ligand; 1 µM).
For COc1ccc2c(c1)O[C@@H](c1ccc(OC)c(OC)c1)C[C@H]2NC(=O)C1(c2ccc3c(c2)OC(F)(F)O3)CC1, the remaining binding was 51% (cell-free assay; competition with immobilised ligand; 1 µM).
c1cnn2ncc(-c3ccnc(N4CCC45COC5)n3)c2c1 has a remaining binding of 87% (binding; 1 µM).
COc1cnc(Nc2cccc(S(N)(=O)=O)c2)nc1N1CCN(c2ccccc2)C(=O)C1 gave a remaining binding of 91% (binding; competition with immobilised ligand; 1 µM).
The remaining binding of CN(CCCC(F)(F)F)c1nccc(-c2cnn3ncccc23)n1 is reported as 95% (binding; 1 µM).
c1cncc(-c2cccc(Nc3nccc(NC4CCCCC4)n3)c2)c1 gave a remaining binding of 22% (binding; competition with immobilised ligand; 10 µM).
Nc1ncc2c(n1)-c1c([nH]c3ccc(C#CC4CC4)cc13)CCCC2 has a remaining binding of 95% (binding; competition with immobilised ligand; 1 µM).
With N[C@H]1CCN(c2nccc(-c3cnn4ncccc34)n2)C1 the remaining binding was 33% (binding; 1 µM).
For O=c1nc(-c2ccccn2)sc2ccccc12, the remaining binding was 85% (binding; competition with immobilised ligand; 1 µM).
CN(c1nccc(-c2cnn3ncccc23)n1)C1CC1 has a remaining binding of 99% (binding; 1 µM).
The remaining binding of O=C(NCCCN1CCOCC1)c1ccc(Nc2nccc(-c3cc4ccccc4s3)n2)cc1 is reported as 5.8% (binding; competition with immobilised ligand; 1 µM).
With F[C@@H]1CCN(c2nccc(-c3cnn4ncccc34)n2)C1 the remaining binding was 90% (binding; 1 µM).
The remaining binding of C=CC(=O)N1CCC(C(=O)NCC(=O)N2CCN(c3nc(-c4cnc(N)nc4C(F)F)nc(N4CCOCC4)n3)CC2)CC1 is reported as 100% (binding; competition with immobilised ligand; 1 µM).
